This is a sample that favours compounds with a hit; in the whole collection about 2.5% have one here.
HKDC1 inh: HKDC1 (human) hexokinase inhibition. recombinant HKDC1, G6PDH/diaphorase resazurin coupled fluorescence. inhibition, % at 20 µM. Q2TB90. AID 493160. actives 0.16% (n = 340,000);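 active means inhibition above about 35% when tested at 20 µM, limit read from the data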;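 further: plate controls were DMSO wells with enzyme for no effect and DMSO wells lacking enzyme for full effect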
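Material – in-house recombinant HK5 (HKDC1) enzyme · Quantity – HKDC1 at 5 µg/mL · Buffer or medium – pH 8.0 Tris buffer with 10 mM MgCl2 · Reagent – glucose with 1 mM ATP · Dosing – single 20 µM dose · Times – reaction time 90 min, room temperature, protected from light · Technique – resorufin fluorescence at 613 nm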
PfGluPho inh: PfG6PD (Plasmodium falciparum) enzyme inhibition; PfGluPho enzyme, NADPH resazurin-diaphorase fluorescence; inhibition, % at 20 µM; actives 0.78% (n = 350,000); AID 504690;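 active means inhibition reaching at least a set limit at 20 µM in the primary screen, cut at about 59% in these data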;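 further: 0% = DMSO wells with substrate and 100% = DMSO wells lacking glucose-6-phosphate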
PHOSPHO1 inh: blocks human PHOSPHO1 phosphatase activity; Q8TCT1; recombinant PHOSPHO1, absorbance phosphatase assay; inhibition, % at 13.3 µM; actives 1.1% (n = 290,000); AID 1565; in the data active means inhibition above about 60%
Target sequence (Q8TCT1 whole entry, looked up): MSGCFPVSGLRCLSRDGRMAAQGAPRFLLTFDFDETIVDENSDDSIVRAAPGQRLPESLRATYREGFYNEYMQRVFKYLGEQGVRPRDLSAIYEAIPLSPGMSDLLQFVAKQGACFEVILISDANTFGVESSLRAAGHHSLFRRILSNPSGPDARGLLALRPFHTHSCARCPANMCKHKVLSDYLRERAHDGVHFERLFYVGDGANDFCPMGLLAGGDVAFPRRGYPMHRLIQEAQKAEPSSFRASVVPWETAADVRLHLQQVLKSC
Tb hexokinase: blocks Trypanosoma brucei hexokinase 1 activity; recombinant TbHK1, G6PDH-coupled NADH A340; inhibition, % at 10 µM; AID 1430; actives 0.11% (n = 220,000);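 active means inhibition of 50% or more in the single-dose primary screen; inactive means inhibition below 50%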
EP2 mod: modulates human prostaglandin E2 receptor EP2 signaling; actives 0.83% (n = 260,000); AID 940; induction, % at 25 µM; EP2-expressing cells, cAMP HTRF FRET, PGE2 co-stimulation;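 active means compounds whose cAMP rise, as percent of the full-agonist control response, exceeds 60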;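 further: rat C6 glioma line stably carrying human EP2 under a CMV promoter; the protocol text gives 20 µM as final concentration; 100% = response of wells given 1 µM PGE2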
EP2 antag: EP2 receptor (human) inhibition | actives 0.52% (n = 260,000) | C6 glioma cells expressing human EP2, cAMP TR-FRET; cells stimulated with saturating PGE2 | P43116 | inhibition, % at 25 µM;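 active means percent inhibition above 40 after rounding to a whole number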;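 further: rat C6 glioma host cells with rolipram phosphodiesterase inhibitor present; the protocol text gives 20 µM as final concentration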
An asterisk follows results filed as active.

Screening O=C(CN1CCN(Cc2ccccc2)CC1)c1c[nH]c2ccccc12 returned HKDC1 inh 0, PfGluPho inh 1, PHOSPHO1 inh 80*, Tb hexokinase -3, EP2 mod -34 and EP2 antag 11.
`Cc1cccc(C(=O)NNC(=O)c2ccccc2)c1` gave HKDC1 inh -5, PfGluPho inh -12, PHOSPHO1 inh -9, Tb hexokinase 27, EP2 mod -14 and EP2 antag 5.
Screening c1ccc(Cc2nnc3sc(-c4ccccn4)nn23)cc1 returned HKDC1 inh -7, PfGluPho inh 28, PHOSPHO1 inh 66*, Tb hexokinase -1, EP2 mod -2 and EP2 antag 4.
Screening Cc1ccc(-c2cn3c(c2C)-c2cccn2CC3)cc1 returned EP2 mod -80 and EP2 antag 12.
`Cc1cccc(C)c1NC(=O)CSc1nnc(-c2cccs2)n1C` gave EP2 mod 4 and EP2 antag 12.
`CCCN(Cc1ccccc1)C(=S)Nc1ccc(C(C)=O)cc1` gave HKDC1 inh 1, PfGluPho inh 5, PHOSPHO1 inh 25, Tb hexokinase -3, EP2 mod -2 and EP2 antag 5.
Screening c1cncc(CSc2nnc3c4c5c(sc4nc(C4CC4)n23)CCCC5)c1 returned EP2 mod 10 and EP2 antag 9.
For COc1cc(O)c(C(=O)/C=C/c2ccc(OC)c(O)c2)c(OC)c1 the results were EP2 mod -3 and EP2 antag 57*.
COc1nc(C)cc(C)c1S(=O)(=O)c1ccccc1C was read as HKDC1 inh 2 and PfGluPho inh 10.
COc1ccc2c(-c3ccccc3)cc(SCC(=O)NC(N)=O)nc2c1 was read as HKDC1 inh -4, PfGluPho inh -13, PHOSPHO1 inh 17, Tb hexokinase -10, EP2 mod 20 and EP2 antag 12.
Screening CCNc1cc2n(c(=O)n1)CCc1cc(OC)c(OC)cc1-2 returned HKDC1 inh -1, PfGluPho inh -14, PHOSPHO1 inh 7, Tb hexokinase -39, EP2 mod 10 and EP2 antag 4.
For Cc1cccc2cc(C#N)c(SCC(=O)Nc3cccc4ccccc34)nc12 the results were EP2 mod 2 and EP2 antag 22.
COc1ccc(OC)c(-n2c(-c3cnccn3)n[nH]c2=S)c1 was read as HKDC1 inh -1, PfGluPho inh 41, PHOSPHO1 inh 84*, Tb hexokinase 6, EP2 mod 0 and EP2 antag 4.
Cc1ccc(C)c(OCC(=O)Nc2cccc(S(=O)(=O)NC3=NCCCCC3)c2)c1 was read as HKDC1 inh -5, PfGluPho inh -6 and PHOSPHO1 inh 67*.
For CC(Sc1nc(N)c(NC(=O)c2ccc(Br)o2)c(=O)[nH]1)C(=O)O (stereo not drawn) the results were HKDC1 inh -5, PfGluPho inh 8 and PHOSPHO1 inh 31.
For COc1ccc(OC)c(NC(=O)CSc2nnc(Cc3cccn3C)n2CCc2ccccc2)c1 the results were HKDC1 inh -4, PfGluPho inh 1, PHOSPHO1 inh 69*, Tb hexokinase -3, EP2 mod -2 and EP2 antag 1.
`CSc1nc2c(c(=O)n(C)c(=O)n2C)n1Cc1cccc2ccccc12` gave EP2 mod 38 and EP2 antag 6.
For COc1cc(C)nc(N2CCC(C(=O)Nc3ccccc3OC)CC2)n1 the results were EP2 mod 3 and EP2 antag 10.
CCOC(=O)c1sc(NC(=O)CSc2nnc3c(C)cc4cc5c(cc4n23)OCCO5)nc1C was read as EP2 mod 3 and EP2 antag 9.
Cc1nnc(SCC(=O)Nc2ccc(N3CCOCC3)cc2)n1-c1ccccc1 was read as HKDC1 inh -5, PfGluPho inh -3, PHOSPHO1 inh 64*, Tb hexokinase 1, EP2 mod 12 and EP2 antag 16.
COc1ccc2[nH]c3c(NCCC4=CCCCC4)ncnc3c2c1 was read as HKDC1 inh 10, PfGluPho inh 12, PHOSPHO1 inh -5, Tb hexokinase 1, EP2 mod -71 and EP2 antag 75*.
CC(C)(C)n1nnnc1C(c1cccnc1)N(CCc1ccccc1)Cc1cccs1 (stereo not drawn) was read as EP2 mod 63* and EP2 antag 8.
Screening Cc1ccc(S(=O)(=O)c2c(C)cc(C)nc2Oc2cccc(C(F)(F)F)c2)cc1 returned HKDC1 inh 11, PfGluPho inh 10, PHOSPHO1 inh 24, Tb hexokinase 0, EP2 mod 64* and EP2 antag 13.
For CCc1ccc(NC(=O)C2CCCN(S(=O)(=O)c3ccc(OC)c(Cl)c3)C2)cc1 (stereo not drawn) the results were EP2 mod -25 and EP2 antag 5.
`O=C(c1ccn[nH]1)N1CCC2(CC1)Nc1ccccc1-n1cccc12` gave EP2 mod -50.
For CN1Cc2cccc(C(=O)NC3(c4cccc(F)c4)CCCC3)c2C1=O the results were EP2 mod -10 and EP2 antag 5.
COc1cccc(OC)c1C(=O)Nc1cc(C)nn1-c1nc2ccccc2[nH]1 was read as HKDC1 inh -11, PfGluPho inh 7, PHOSPHO1 inh 30, Tb hexokinase -4, EP2 mod 29 and EP2 antag 10.
For COc1ccc(NC(=O)N2C3CCC2CC(O)(c2cccnc2)C3)c(OC)c1 (stereo not drawn) the results were EP2 mod -17 and EP2 antag 10.
For C=CCn1c(C)cc(-c2csc(N)n2)c1C the results were HKDC1 inh -8, PfGluPho inh 46, PHOSPHO1 inh 98*, Tb hexokinase -2, EP2 mod -3 and EP2 antag 5.
For C/C(N[O-])=C(\C)[N+]([O-])=[Co].CC(=N\[O-])/C(C)=N/[O-].C[CH-][C@@H](C)O.c1ccncc1 the results were EP2 mod 21 and EP2 antag 42*.
Oc1nc(Nc2ccccc2)sc1/C=C1\C=Nc2ccccc21 was read as HKDC1 inh 23, PfGluPho inh 21, PHOSPHO1 inh -15, Tb hexokinase -14, EP2 mod -64 and EP2 antag 72*.
Screening O=C(O)CCC(=O)c1cccc2ccccc12 returned HKDC1 inh -3, PfGluPho inh -2, PHOSPHO1 inh -1, Tb hexokinase -6, EP2 mod 19 and EP2 antag 8.
Screening COc1ccc(S(=O)(=O)N(CCc2ccccc2)Cc2cc3c(C)ccc(C)c3[nH]c2=O)cc1 returned EP2 mod -28 and EP2 antag 6.

Assay outcomes as filed in PubChem BioAssay.
